hERG rescue: compounds protecting human hERG from proarrhythmic drug block; Q12809; CHO-hERG, FluxOR thallium flux, dofetilide IC70 present; activation (rescue from dofetilide block), less the hit threshold, % at 10 µM; actives 0.51% (n = 310,000); AID 1511;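 active = activation above the mean of controls blocked by dofetilide plus 5 SD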;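 also: thallium influx through hERG after potassium depolarization seen as dye fluorescence rise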
Target sequence (Q12809 whole entry, looked up): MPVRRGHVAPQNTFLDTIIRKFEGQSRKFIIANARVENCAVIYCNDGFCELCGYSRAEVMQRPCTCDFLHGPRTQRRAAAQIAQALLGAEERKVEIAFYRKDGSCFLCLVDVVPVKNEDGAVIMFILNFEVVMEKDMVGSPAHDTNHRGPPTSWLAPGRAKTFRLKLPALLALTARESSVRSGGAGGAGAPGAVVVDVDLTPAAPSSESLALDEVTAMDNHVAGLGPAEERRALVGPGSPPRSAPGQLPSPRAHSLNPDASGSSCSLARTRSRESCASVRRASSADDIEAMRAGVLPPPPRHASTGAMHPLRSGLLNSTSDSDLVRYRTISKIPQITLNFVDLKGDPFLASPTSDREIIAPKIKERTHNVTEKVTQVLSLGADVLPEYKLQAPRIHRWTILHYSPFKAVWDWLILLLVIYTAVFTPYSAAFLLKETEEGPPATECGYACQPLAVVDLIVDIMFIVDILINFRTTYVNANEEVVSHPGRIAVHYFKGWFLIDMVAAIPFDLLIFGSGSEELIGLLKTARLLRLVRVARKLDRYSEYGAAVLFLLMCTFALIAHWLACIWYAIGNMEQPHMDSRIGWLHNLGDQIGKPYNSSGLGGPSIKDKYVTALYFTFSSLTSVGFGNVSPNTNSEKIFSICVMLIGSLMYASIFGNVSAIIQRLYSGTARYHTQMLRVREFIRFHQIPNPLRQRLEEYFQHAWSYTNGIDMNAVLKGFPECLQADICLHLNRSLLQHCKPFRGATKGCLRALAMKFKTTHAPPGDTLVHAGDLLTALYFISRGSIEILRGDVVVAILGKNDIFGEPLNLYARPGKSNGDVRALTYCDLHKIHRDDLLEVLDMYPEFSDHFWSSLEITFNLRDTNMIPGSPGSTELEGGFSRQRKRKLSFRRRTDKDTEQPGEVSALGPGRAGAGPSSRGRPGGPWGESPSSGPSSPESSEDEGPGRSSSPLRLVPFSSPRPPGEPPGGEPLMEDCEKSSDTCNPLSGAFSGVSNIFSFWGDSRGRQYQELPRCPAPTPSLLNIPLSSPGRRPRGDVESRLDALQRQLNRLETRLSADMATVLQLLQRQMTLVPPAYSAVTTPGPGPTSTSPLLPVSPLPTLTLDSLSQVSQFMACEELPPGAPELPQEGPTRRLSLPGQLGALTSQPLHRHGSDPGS
Kir21 inh: Kir2.1 (mouse) channel inhibition | B-score at 10 µM | HEK293-Kir2.1, FluxOR thallium flux fluorescence; stronger effect = lower value | actives 0.85% (n = 310,000) | P35561;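 active = fluorescence ratio B-score at or below minus 3 SD of library scores, with starting-brightness B-score within 2 SD, cut at about -4.2 in these data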;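 also: channel flux triggered by added potassium and thallium sulfate stimulus; B-score of peak minus minimum fluorescence over baseline after thallium stimulus; more negative B-score means stronger Kir2.1 block with less thallium influx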
KCNQ1 pot: potentiates or activates the human KCNQ1 potassium channel | P51787 | CHO-K1 KCNQ1, thallium flux FluxOR fluorescence; stronger effect = higher value | B-score at 10 µM | actives 0.35% (n = 310,000);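 active = fluorescence ratio B-score, a plate-corrected score, at least three library SD, with initial intensity B-score within 5 SD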
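Test system: CHO-K1 cells stably expressing KCNQ1 / Medium: assay buffer / Also added: depolarizing K+/Tl+ stimulus, K2SO4 and Tl2SO4 each 12.5 mM in 5x stock / Incubation: 90 min dye loading and 20 min compound exposure, both at room temperature / Signal: thallium influx via FluxOR fluorescence, kinetic imaging / Evaluation: B score of baseline-normalized fluorescence ratio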
KCNQ1 inh: blocks the human KCNQ1 potassium channel; P51787; CHO-K1 KCNQ1, FluxOR thallium flux fluorescence; stronger effect = higher value; B-score at 10 µM; actives 1.3% (n = 310,000); AID 2642;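 active = compounds whose thallium flux B-score, printed positive for inhibition, exceeds three library SD while starting fluorescence stays within three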;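 also: channel opened by potassium depolarization with thallium stimulus after 20 min compound exposure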
KCNK9 block: blocks the human KCNK9 two-pore domain potassium channel; actives 1.2% (n = 310,000); Q9NPC2; HEK293 KCNK9, FluxOR thallium flux fluorescence; stronger effect = lower value; B-score at 10 µM; AID 488922;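 active = ratio B-score over 3 SD below the library mean, with starting fluorescence within 5 SD of its mean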;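 also: negative B-score means less thallium flux so channel inhibition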
KCNK3 inh: human KCNK3 channel inhibition, primary screen; O14649; CHO-KCNK3 thallium flux, FluxOR fluorescence; stronger effect = lower value; B-score at 10 µM; actives 0.84% (n = 340,000); AID 602410;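 active = B-score under library mean minus 4 SD, starting fluorescence ratio at most library mean plus 5 SD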;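 also: more negative B-score means stronger inhibition of thallium flux through KCNK3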
Numbers stand for hits; i = inactive; nt = not tested or not shown. Most compounds without a hit are left out; they make up all but 3.7% or so of the library.

SMILES	hERG rescue	Kir21 inh	KCNQ1 pot	KCNQ1 inh	KCNK9 block	KCNK3 inh
CCN1CCN(Cc2cc(=O)oc3cc4c(cc23)CCC4)CC1	i	i	i	8	i	i
Cc1ccc(C(=O)N2CC3(C)CN(C(=O)c4ccc(C)cc4)CC(C)(C2)C3=O)cc1	i	i	i	i	i	i
CN(C)S(=O)(=O)c1ccc(NC(=O)C2CC(=O)N(Cc3ccccc3Cl)C2)cc1 (centres undefined)	i	i	i	i	i	i
O=S(Cc1ccc(Br)cc1)Cc1nnc(SCc2c(F)cccc2Cl)n1-c1ccccc1 (centres undefined)	i	i	i	i	i	i
CC(C)CCNC(=O)CO/N=C/c1ccccc1OC(F)F	i	i	i	i	i	i
Cc1ccc(NC(=O)C(=O)NNC(=O)c2cccs2)cc1	20	i	40	i	i	i
CCC(=O)N(Cc1c(C)nn(-c2ccccc2)c1Cl)c1ccc(Cl)cc1	i	i	i	6	i	i
CN1CCC(=C(c2ccccc2)c2ccc(Br)cc2)CC1	i	-8.6	i	i	i	i
O=C(/C(=N/N=C/c1ccc(O)c(O)c1)c1ccccc1)c1ccccc1	i	-4.8	i	i	i	i
CC(C)=C(NC(=O)c1ccccc1)C(=O)NCc1ccccc1	i	i	i	i	i	i
Cc1ccc(-c2c(=O)n(O)c3ccccc3[n+]2[O-])cc1	i	i	17	i	i	i
CCc1nc2sc3c(c2c(=S)[nH]1)CC(C)(C)OC3	i	i	i	i	i	i
C/C(=N\NC(=O)COc1ccc(C)cc1C(C)C)c1ccc(-n2ccnc2)cc1	5.6	i	i	i	i	i
Cc1ccc(S(=O)(=O)N2CCCC2C(=O)NCc2ccc3c(c2)OCO3)cc1 (centres undefined)	9.9	i	i	i	i	i
Cc1ccc(S(=O)(=O)Nc2cc(Cl)c(O)cc2C)cc1	i	-5.6	i	i	i	i
Cc1cc(=O)[nH]c2nnc(-c3ccc(Cl)cc3)n12	i	i	i	i	i	i
O=C(c1ccc(Cl)cc1)c1cccc(O)c1	nt	nt	nt	nt	nt	i
Cc1sc2nc(SCC(=O)NCCCO)n(-c3ccccc3)c(=O)c2c1C	i	i	i	i	i	i
COc1ccc(NC(=O)C(=O)N2N=C3CCCCC3C2(O)C(F)(F)F)cc1 (centres undefined)	i	i	i	i	i	i
CN=C(Nc1cccc(Cl)c1)SC1CC(=O)N(c2ccc(OC)cc2)C1=O (centres undefined)	i	i	i	i	i	i
N#Cc1ccccc1NC(=O)COC(=O)c1ccc2c(c1)OCO2	nt	nt	nt	nt	nt	i
O=C(Nc1ccccc1N1CCN(c2ccc(F)cc2)CC1)C1CCCCC1	i	i	i	i	-6.7	i
O=C(CSc1ccc(-c2ccccc2)nn1)N1CCCCC1	39.9	i	i	i	i	i
CC(CCc1ccccc1)NC(=O)COC(=O)c1cc(NS(=O)(=O)c2ccc(Cl)c([N+](=O)[O-])c2)ccc1O (centres undefined)	i	i	i	6	i	i
Cc1ccccc1NC(=O)c1cc(-c2ccco2)nc2ccccc12	nt	nt	nt	nt	nt	i
SMILES	hERG rescue	Kir21 inh	KCNQ1 pot	KCNQ1 inh	KCNK9 block	KCNK3 inh
O=C(Oc1ccc(C(=S)N2CCOCC2)cc1Cl)c1ccccc1F	i	-5.8	i	i	i	i
CCCCNc1c(-c2cccc(-c3ccc(OC)cc3)c2)nc2cc(C)ccn12	nt	nt	nt	nt	nt	-8.74
COC(=O)c1sc(S(=O)(=O)NC(Cc2ccccc2)C(=O)O)c(C(=O)OC)c1C (centres undefined)	nt	nt	nt	nt	nt	i
CC1(C)CC(=O)C/C(=N\NC(=O)CCc2ccc(S(=O)(=O)N3CCOCC3)cc2)C1	i	i	i	i	i	i
COc1cccc(OCc2nnc(SCC(=O)OC3CCCCC3)n2C)c1	i	-4.83	i	i	i	i
O=C(NC(=S)Nc1cc(C(F)(F)F)ccc1N1CCOCC1)c1ccco1	5.7	i	i	i	i	i
COc1cccc2sc(Nc3nc(-c4ccccn4)cs3)nc12	24.4	i	33	i	-6.86	i
CCC(C)C(=O)Nc1nc(C)c(-c2csc(Nc3cc(Cl)ccc3OC)n2)s1 (centres undefined)	i	i	i	i	i	i
Cc1c(CCOC(=O)CC23CC4CC(CC(C)(C4)C2)C3)sc[n+]1CC(=O)c1ccccc1	i	i	i	11	i	i
O=C(NC1CCCCC1)N1CCN(c2nc(-c3ccccc3)cs2)CC1	i	i	i	i	i	i
CC(=O)c1cccc(NC(=O)C(C)OC(=O)CCCN=C2NS(=O)(=O)c3ccccc32)c1 (centres undefined)	i	i	i	i	i	i
CC(=O)NS(=O)(=O)c1ccc(NC(=O)CN2C(=O)C3C4C=CC(C4)C3C2=O)cc1 (centres undefined)	i	i	i	i	i	i
c1ccc(COc2ccc(CNCc3cccs3)cc2)cc1	i	-13	i	i	i	i
CC(=O)OCC(=O)[C@@]1(OC(C)=O)[C@@H](C)C[C@H]2[C@@H]3C[C@H](F)C4=CC(=O)C=C[C@]4(C)[C@@]3(F)[C@@H](O)C[C@@]21C	i	i	29	i	i	i
CC(CCc1ccccc1)NC(=O)c1ccc(NC(=O)c2cccc(Br)c2)cc1 (centres undefined)	i	i	i	i	-7.4	i
COc1ccc(OC)c(NC(=S)N2CCC(C(O)(c3ccccc3)c3ccccc3)CC2)c1	i	i	44	i	i	i
CC(C)C(=O)Nc1ccc(S(=O)(=O)N2CCC(c3nc4ccccc4[nH]3)CC2)cc1	i	i	i	i	i	i
Cc1ccccc1-c1nnc(SCC(=O)NC2CCCCC2)o1	i	i	i	i	i	i
COc1cc2cc(C(=O)N/N=C/c3ccccc3Cl)[nH]c2cc1OC	i	i	i	i	i	i
CC12CNCC(C)(CN(C(c3ccccc3)c3ccccc3)C1)C2	i	i	i	i	i	i
CCOC(=O)C1=C(C)N(c2ccccc2)C(=O)/C1=C\c1ccco1	i	i	i	i	i	i
CCOC(=O)c1cc(NC(=O)c2cccs2)ccc1N1CCOCC1	4.7	i	i	i	i	i
CC(=O)N(Cc1ccc(F)cc1)C1=C(NCc2ccccc2)C(=O)c2ccccc2C1=O	i	i	i	i	-7.86	i
COc1ccccc1CCNC(=O)c1ccc(NC(=O)CC2SC(N3CCCC3)=NC2=O)cc1 (centres undefined)	i	i	i	i	i	i
CCCN1CC=C2C(C#N)=C(N)C(C#N)(C#N)C(c3cccc(OC)c3OC)C2C1 (centres undefined)	i	i	i	8	i	i
SMILES	hERG rescue	Kir21 inh	KCNQ1 pot	KCNQ1 inh	KCNK9 block	KCNK3 inh
N#Cc1ccc(/C=C/C(=O)c2cccnc2)cc1	i	-9	i	6	i	i
CC(=NNc1nc2ccccc2s1)c1ccncn1	nt	nt	nt	nt	nt	i
CC(C)CN(CCC(=O)O)CC(C)C	i	i	i	i	i	i
O=C1CCc2cc(S(=O)(=O)Nc3ccc(F)cc3)ccc2N1	nt	nt	nt	nt	nt	i
Cc1csc(NC(=O)C2C3C=CC(C3)C2C(=O)O)n1 (centres undefined)	5.4	i	i	i	i	i
Oc1c(Cl)cc(Cl)cc1Sc1cc(Cl)cc(Cl)c1O	43.0	i	105	i	i	nt
